Assay outcomes as filed in PubChem BioAssay.
HCV core dimer = HCV core protein dimerization inhibition | TR-FRET GST/Flag-core106 dimerization, 1536-well | inhibition, % at 5 µM | 300,000 compounds, 0.33% hits | AID 1899;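 active = inhibition above the mean of all tested compounds plus 3 SD, set per screening campaign, cut at about 45% in these data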
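Material: Tagged HCV core106 pair (GST and Flag) | Amount: GST-core106 13.5 nM, Flag-core106 17 nM | Medium: KF-containing HEPES buffer, pH 7.45, DTT, CHAPS, BSA | Reagent: Eu donor and XL665 acceptor anti-tag antibodies | Schedule: 4 h at 22.5 °C | Technique: Time-resolved FRET, ex 340 nm, em 617 and 671 nm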
DNA FID counter = counter-screen for HCV NS3 helicase inhibitors: DNA intercalator displacement. AID 1845. DNA fluorescent intercalator displacement, fluorescence. inhibition, % at 7.9 µM. 290,000 compounds, 0.17% hits; in the data active = inhibition above about 37%;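 also: 0% = vehicle and 100% = reference compound; higher means more ethidium bromide displaced from hairpin DNA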
GPR7 antagonist = human neuropeptides B/W receptor 1 antagonism; P48145; 290,000 compounds, 1.1% hits; inhibition, % at 4.4 µM; GPR7-expressing cells, fluorescence antagonist assay; AID 1861; in the data active = inhibition above about 16%, passing the limit was not always enough;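 also: cells stimulated with the agonist NPW; 0% = agonist with vehicle and 100% = vehicle without agonist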
GRK2 inh = inhibitors of human GRK2 displacing RNA aptamer. P25098. bead flow cytometry, FAM-aptamer displacement from GRK2. inhibition of aptamer binding, % at 10 µM. 330,000 compounds, 0.59% hits;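 active = inhibition of aptamer binding above 40%, roughly 3 SD of noise, on plates passing a quality check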;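 also: median bead fluorescence of bound FAM aptamer so fluorescent compounds give negative values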
HCV NS3 hel inh = inhibitors of Hepatitis C virus NS3 helicase; NS3 helicase DNA unwinding, Cy5 molecular beacon fluorescence; inhibition, % at 10.9 µM; 290,000 compounds, 0.56% hits; AID 1800;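 active = inhibition above the mean of all tested compounds plus 3 SD, set per campaign, cut at about 35% in these data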;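 also: 0% = DMSO wells and 100% = thioflavine S control wells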
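Material: hepatitis C virus NS3 helicase domain fragment enzyme; measured by: Cy5 fluorescence, 0 and 60 min reads; control set: DMSO and thioflavine S; incubation: 60 min unwinding reaction at 25 °C after ATP addition; read-out basis: % inhibition from 60/0 min fluorescence ratio, DMSO 0%, thioflavine S 100%; repeats: singlicate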
DAGLB inh = diacylglycerol lipase beta (human) inhibition; HEK293T DAGLB membrane lysate, EnzChek fluorogenic substrate; AID 504411; 340,000 compounds, 0.059% hits; inhibition, % at 5.17 µM; in the data active = inhibition above about 34%;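 also: 0% = enzyme with vehicle and 100% = wells lacking enzyme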
Target sequence (Q8NCG7 whole entry, looked up): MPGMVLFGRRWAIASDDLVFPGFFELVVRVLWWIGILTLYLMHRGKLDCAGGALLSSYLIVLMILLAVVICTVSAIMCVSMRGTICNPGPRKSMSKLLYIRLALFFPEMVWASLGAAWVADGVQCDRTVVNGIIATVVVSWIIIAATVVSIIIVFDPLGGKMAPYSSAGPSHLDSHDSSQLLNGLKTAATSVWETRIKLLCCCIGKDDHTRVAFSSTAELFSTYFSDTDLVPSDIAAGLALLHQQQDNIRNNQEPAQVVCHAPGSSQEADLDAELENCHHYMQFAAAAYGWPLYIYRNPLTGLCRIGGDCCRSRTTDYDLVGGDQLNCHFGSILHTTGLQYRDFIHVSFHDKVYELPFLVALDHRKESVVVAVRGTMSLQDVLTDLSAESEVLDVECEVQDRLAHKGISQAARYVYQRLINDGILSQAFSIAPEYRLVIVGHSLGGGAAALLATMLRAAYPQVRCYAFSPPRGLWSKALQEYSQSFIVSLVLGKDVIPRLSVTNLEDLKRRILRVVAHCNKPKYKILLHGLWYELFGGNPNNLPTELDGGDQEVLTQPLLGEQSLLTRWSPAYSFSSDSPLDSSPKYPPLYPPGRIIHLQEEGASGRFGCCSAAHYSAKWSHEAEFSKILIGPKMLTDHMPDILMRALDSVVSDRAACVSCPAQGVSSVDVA
GRK2 CP1 = confirmation of human GRK2 inhibitors displacing RNA aptamer. shares compounds with GRK2 inh. bead-bound GRK2, FAM-aptamer displacement, flow cytometry. AID 504451. 2,000 compounds, 4% hits. aptamer displacement, % at 10 µM;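 active = aptamer displacement above 40%, near three times the noise of non-fluorescent compounds, on plates passing quality checks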;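 also: negative values mostly reflect intrinsic compound fluorescence rather than true enhancement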
FAM quench CP1 = counter-screen for GRK2 aptamer inhibitors: fluorescent aptamer quenchers | AID 504580 | shares compounds with GRK2 inh | fluorescence response (% of DMSO), % at 10 µM | Carboxyfluorescein RNA aptamer on beads, flow cytometry quenching; hits give low values | 2,000 tested, under 10 active;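 active = compounds that quench the bead-bound fluorescent RNA probe, cutting fluorescence to under half of the solvent control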;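 also: counterscreen run without GRK2 so only probe quenching by compound is measured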
GRK2 confirm 2 = human GRK2 inhibition confirmation, cherry pick 2 | bead-bound GRK2, FAM-aptamer displacement, flow cytometry | shares compounds with GRK2 inh | inhibition of aptamer binding, % at 10 µM | 360 tested, under 10 active;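 active = inhibition of aptamer binding above 40%, about triple the noise seen with nonglowing compounds, on plates passing quality control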;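 also: negative values mostly come from compounds that fluoresce themselves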
FAM quench CP2 = counter-screen for GRK2 binding hits: quenchers of fluorescent RNA aptamer | shares compounds with GRK2 inh | carboxyfluorescein RNA aptamer beads, flow cytometry quenching; hits give low values | fluorescence response vs DMSO, % at 10 µM | 360 tested, under 10 active | AID 588494;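 active = response vs DMSO under 50%, meaning signal dropped by over half, treated as fluorescence quencher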;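 also: labelled aptamer on streptavidin beads without GRK2 as a quench counter-screen; 100% = bead fluorescence of DMSO wells and lower means quenching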
* marks the source's active call; other numbers are inactive results; / = no result given. A selection: hits, their analogues and other compounds. The true share with any hit is near 2.2%.

SMILES | HCV core dimer | DNA FID counter | GPR7 antagonist | GRK2 inh | HCV NS3 hel inh | DAGLB inh | GRK2 CP1 | FAM quench CP1 | others
Cc1ccccc1CCN(CC(=O)NCc1ccc(F)cc1)C(=O)c1csnn1 | 10 | -26 | -15 | 70* | -9 | -2 | 1 | 99
CCOc1ccc(NC(=O)c2c3c(nc4ccccc24)CCC3)cc1 | 1 | -7 | -18 | 0 | -7 | -1 | / | /
COc1ccc(N2CSC3=C(C#N)C(c4cc(OC)ccc4OC)CC(=O)N3C2)c(OC)c1 (centres undefined) | -2 | -29 | -3 | 0 | 28 | 3 | / | /
Nc1nc(NCc2ccco2)nc(Nc2cccc(F)c2)c1[N+](=O)[O-] | -2 | 5 | -2 | 0 | 7 | 1 | / | /
O=C(c1ccc(=O)oc1)N1CCCc2ccccc21 | -5 | -5 | -6 | 42* | 4 | 7 | 7 | 106
NC(=O)N(CCC(=O)O)c1ccccc1 | -6 | 3 | 1 | 78* | 5 | 0 | / | / | GRK2 confirm 2=29;FAM quench CP2=99
O=C(NC(=S)Nc1ccc2oc(-c3ccncc3)nc2c1)c1ccccc1F | 3 | -7 | -14 | 40 | -10 | -3 | -14 | 100
O=C(CCCc1nc(-c2ccc(Cl)cc2)no1)NC1CCCCC1 | -6 | -26 | 3 | 1 | -7 | -3 | / | /
O=C(O)c1ccc2c(c1)C1C=CCC1C(c1ccncc1)N2 (centres undefined) | -3 | -14 | -2 | 6 | 16 | -2 | / | /
O=S(=O)(NCCCc1ccccc1)c1ccccc1 | 4 | -3 | 4 | 0 | -4 | -2 | / | /
Cc1c(Cc2ccccc2)[n+](=O)c2ccccc2n1[O-] | / | / | / | / | / | -5 | / | /
Cc1noc(/C=C/N(C)C)c1S(=O)(=O)N1CCCC(C(=O)NCc2ccccc2Cl)C1 (centres undefined) | -3 | -13 | 4 | 3 | 11 | 7 | 1 | 98
O=C(Cn1cnc2scc(-c3cccc([N+](=O)[O-])c3)c2c1=O)NCc1ccco1 | 64* | -2 | -8 | 88* | 35 | -1 | 7 | 94
COc1ccc(Cl)cc1S(=O)(=O)NCc1cccs1 | -2 | -4 | -8 | 51* | 7 | -1 | -7 | 97
Cc1ccc(C(=O)CSc2nc3ccccc3c(=O)[nH]2)cc1C | 7 | -8 | -9 | 61* | -10 | -1 | 3 | 103
O=C(NCc1ccccn1)c1cccc(S(=O)(=O)Nc2ccccc2Cl)c1 | / | / | / | 2 | / | 0 | / | /
CCn1nc(NC(=O)C(C)(C)C)c2cc3cccc(C)c3nc21 | -14 | -26 | -13 | 50* | 3 | -11 | 2 | 102
Cc1ccc(CONC(=O)c2cccc([N+](=O)[O-])c2)cc1 | / | / | / | 43* | / | -4 | / | / | GRK2 confirm 2=-11;FAM quench CP2=100
CCN(CC)CCCNC(=O)CNC(=O)c1nn(-c2ccc(OC)cc2)c(=O)c2ccccc12 | -1 | 13 | -6 | 0 | 1 | 0 | / | /
COc1ccc(Cn2c(-c3ccccc3C)nc3c(c(=O)c4ccccc4n3C)c2=O)cc1 | 20 | / | / | 0 | / | 2 | / | /
COc1ccc(CC2S/C(=N/N=C/c3ccc(O)cc3)NC2=O)cc1 (centres undefined) | 1 | -4 | -3 | 100* | 2 | 2 | 1 | 96
O=C(O)CN1C(=O)/C(=C/C=C/c2ccccc2)SC1=S | 3 | -22 | -19 | 8 | 22 | 2 | / | /
O=C(NCc1cccc(F)c1)c1cccc2c1C(=O)c1ccc(N3CCC(Cc4ccccc4)CC3)cc1S2(=O)=O | / | / | / | 1 | / | -7 | / | /
COC(=O)c1cc(Br)c(=O)n(CCN(C(C)C)C(C)C)c1 | 1 | 4 | 1 | 95* | 1 | -1 | -3 | 99
CCCN(CC(=O)Nc1ccccc1C)CC(=O)Nc1ccc(Br)cc1F | -5 | -25 | 7 | 0 | -25 | -2 | / | /
SMILES | HCV core dimer | DNA FID counter | GPR7 antagonist | GRK2 inh | HCV NS3 hel inh | DAGLB inh | GRK2 CP1 | FAM quench CP1 | others
CSc1ncccc1C(=O)OCC(=O)Nc1ccc(N2CCOCC2)cc1 | / | / | / | 1 | / | 2 | / | /
COc1cc(NC(=O)c2csc(-c3ccncc3)n2)cc(C(=O)Nc2cccc(C(F)(F)F)c2)c1 | 6 | / | / | 1 | / | -2 | -2 | 98
CCCCn1c(N)c(N(CCOC)C(=O)c2cc(S(=O)(=O)N3CCOCC3)ccc2Cl)c(=O)[nH]c1=O | / | / | / | / | / | 2 | / | /
S=c1nc[nH]c2c1ncn2C1CCCC1 | / | -5 | 0 | 2 | -4 | -2 | / | /
CCOC(CNCc1cc(C)c2[nH]c3ccccc3c2c1C)OCC | / | / | / | / | / | 0 | / | /
O=C1c2ccc(Oc3ccc([N+](=O)[O-])cc3)cc2C(=O)N1CCO | 0 | -2 | 7 | 3 | -2 | -1 | / | /
Cc1cc(C)c(C)c(S(=O)(=O)N2C(=S)NC(=O)C2CC(C)C)c1C (centres undefined) | 20 | -12 | -3 | 96* | 9 | 6 | -3 | 102
CC(C)C[C@H]1CN=C(Nc2ccccc2)N1CC1CCCCCC1 | -22 | / | / | 58* | / | 3 | -2 | 99
O=C(Nc1cccc([N+](=O)[O-])c1)c1cccc(C(=O)Nc2cccc([N+](=O)[O-])c2)c1 | 11 | -2 | -14 | 67* | -12 | 1 | 27 | 101
Nc1ccc2c(c1)C(=O)c1ccc(N)cc1-2 | / | / | / | / | / | 9 | / | /
COc1ccccc1OCCNC(=O)C(CCSC)NS(=O)(=O)c1ccccc1F (centres undefined) | 0 | / | / | 0 | / | 4 | / | /
Cc1ccc(Nc2nc(N)nc(CN3CCC(C)CC3)n2)c(C)c1 | -2 | 0 | -1 | 0 | 4 | 0 | / | /
COCCn1c2nc(=O)n(-c3ccccc3)c(=O)c-2nc2ccccc21 | / | / | / | / | / | -69 | / | /
CCOc1ccc(CCNC(=O)Nc2cccc(OC)c2)cc1OCC | -13 | -32 | 5 | 41* | -17 | 2 | / | / | GRK2 confirm 2=-8;FAM quench CP2=98
CCCCNC(=O)CN1C(=O)NC2NC(=O)NC21 (centres undefined) | 5 | -2 | -11 | 98* | 4 | 2 | 3 | 97
COC(CNC(=O)c1cn(C)c2ccc(S(=O)(=O)N3CCOCC3)cc2c1=O)OC | -3 | -9 | -16 | 1 | 1 | 0 | / | /
CCOc1ccc(NC2CCCCC2NS(=O)(=O)c2ccccc2)cc1 (centres undefined) | -4 | -17 | -4 | 49* | -3 | -4 | 1 | 94
